Measured values as given in the EternaBench riboswitch data.

Assays:
[1] = test system: MS2 coat protein; test: apparent Kd, MS2 coat protein; higher = weaker binding; RNA-MaP array
Procedure, shortened: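 In Tris-HCl pH 7.5 buffer with KCl, MgCl2, BSA, DTT, tRNA and Tween20, with or without input ligand, fluorescently labeled MS2 coat protein at 1.5 nM to 3 μM was incubated at room temperature with designed RNAs. The RNAs had been transcribed on an Illumina sequencing chip from sequenced DNA templates, and incubation ran 0.8–1.5 h at the lowest to 10–20 min at the highest concentrations. Apparent Kd is the median of binding-curve fits for individual clusters. Designs measured on fewer than 10 clusters were excluded.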

[2] = test system: MS2 coat protein; test: apparent Kd, MS2 coat protein; higher = weaker binding; RNA-MaP array; FMN 200 µM where present
Procedure, shortened: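 Apparent Kd: the median of filtered binding-curve fits from single clusters. Designs were transcribed on Illumina sequencing-chip clusters by stalled E. coli RNA polymerase and titrated with SNAP-549-labelled MS2 coat protein from 0.7 or 1.5 nM, doubling to 3 µM, in 100 mM Tris-HCl pH 7.5, 80 mM KCl, 4 mM MgCl2, BSA, DTT, yeast tRNA and Tween-20. Each series ran without and then with constant ligand, and green signal was normalised to red-channel RNA signal and control-cluster median Fmax.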

[3] = designed as: OFF switch for theophylline, no ligand
[4] = ligand present: theophylline, designed as: OFF switch for theophylline
[5] = designed as: OFF switch for flavin mononucleotide, no ligand
[6] = ligand present: flavin mononucleotide, designed as: OFF switch for flavin mononucleotide
[7] = designed as: ON switch for flavin mononucleotide, no ligand
[8] = ligand present: flavin mononucleotide, designed as: ON switch for flavin mononucleotide

Sequence: AAAACGCAACUCGAUACCAGUACACUGAGUCUUCGCCACGACAUGAGGAUCACCCAUGUGUACCCUUGGCAGCGACAGAGCCACA
- apparent Kd [1, 3]: 0.0539 µM
- apparent Kd [1, 4]: 0.261 µM

Sequence: AAAACUAAAGUCAGGAUAUAACGAAUCGAAGAUAGAUAGAAGGGACAUGAGGAUCACCCAUGUGAGGAAGACAA
- apparent Kd [1, 5]: 0.0131 µM
- apparent Kd [1, 6]: 0.0111 µM

Sequence: AAAAGAAGCUGAGGAUAUUGGUUAACAUGAGGAUCACCCAUGUCGUUGGUGGAAAACACCUGACGCAAGAAGGCAGACACUUAU
- apparent Kd [1, 7]: 0.0157 µM
- apparent Kd [1, 8]: 0.00781 µM

Sequence: AAAAGGAUGAUAGGAUAUCAUAACAUGAGGAUCACCCAUGUACAGACGCAACGCUAAACUAGACAUGAGAAGGAUCACAAAACA
- apparent Kd [1, 7]: 0.179 µM
- apparent Kd [1, 8]: 0.0822 µM

Sequence: AAAAUCUGGUGAGGAUAUUGUUGAUGAUACAAACAAGAAGGCACGUUGACAUAGCGGGACAACAUGAGGAUCACCCAUGUCACU
- apparent Kd [1, 5]: 0.0466 µM
- apparent Kd [1, 6]: 0.0421 µM

Sequence: AAAUAAGAGGAGAAGGGCAAAAUGUCGAACCGAGCAGGAUAUCCACAGAACAUGAGGAUCACCCAUGUGGUCAAACAGUACAAA
- apparent Kd [1, 7]: 0.0544 µM
- apparent Kd [1, 8]: 0.039 µM

Sequence: AAAUAAUCUAGUCCACAAUGUGACUCAGAUACCAGUGCAAAGCUACACCCUUGGCAGCUGGUUACAUGAGGAUCACCCAUGUCGU
- apparent Kd [1, 3]: 0.0476 µM
- apparent Kd [1, 4]: 0.116 µM

Sequence: AAAUACGUAAAACAUGAGGAUCACCCAUGUACAUUUAUUACCAGAAGGAGCGCUAAAAGUACCAGCUAGGAUAUGGGAAGCAAC
- apparent Kd [1, 7]: 0.00805 µM
- apparent Kd [1, 8]: 0.00583 µM

Sequence: AAAUGGGAGGUACGCACCACUACAUGAGGAUCACCCAUGUAUAGAAGGCAGGUCUGGACUCGUCCUGAGGAUAUAUGAUUUGAC
- apparent Kd [1, 5]: 0.0179 µM
- apparent Kd [1, 6]: 0.0165 µM

Sequence: AACACGCUGGUAGGAUAUUACAACAUGAUGACUCGUCCAAGAAACAACAUGAGGAUCACCCAUGUUAAGAAGGACCACAAGAAA
- apparent Kd [1, 5]: 0.00713 µM
- apparent Kd [1, 6]: 0.00792 µM

Sequence: AACAGAAGGCAAGGAUAUAAGGGACCCCCAACAUGAGGAUCACCCAUGUUCUAUGAGGCCGAAUUUUAGAAGGUGCGGGACUAG
- apparent Kd [1, 7]: 0.0439 µM
- apparent Kd [1, 8]: 0.0322 µM

Sequence: AACAUGAGGAUCACCCAUGUAGGUACUUCUCGACGGCCUACAAGAAGGUGUUGUAAAGUCAAGAACAAGGAUAUUGUGAUGGCU
- apparent Kd [1, 5]: 0.555 µM
- apparent Kd [1, 6]: 0.371 µM

Sequence: AACGACAUGAGGAUCACCCAUGUAUACGACCGAAGUGUACGGUAGGAUAUCGACAGCAUAGAUAACGAGAAGGACCCUUUUGGA
- apparent Kd [1, 7]: 0.0181 µM
- apparent Kd [1, 8]: 0.0118 µM

Sequence: AACGAUUAAUCGGCCGCCACUCACAUGAGGAUCACCCAUGUUGUUCUUCCAGGUGGUUCUGUUCCGAGGACCGGGAUUCCGUCCU
- apparent Kd ([1]; designed as: OFF switch for tryptophan, no ligand): 0.0551 µM
- apparent Kd ([1]; ligand present: tryptophan, designed as: OFF switch for tryptophan): 0.0575 µM

Sequence: AACUGGAAGGAAGGAUAUUCAACCACGAUCAGUGCCAAGCACAUGAGGAUCACCCAUGUUGUCCUGAAGAAGGUCCUAUGUCAA
- apparent Kd [1, 5]: 0.0163 µM
- apparent Kd [1, 6]: 0.0115 µM

Sequence: AAGUCAGGAGGCGAUACCAGUUACGACAUGGCCAGUUACAUGAGGAUCACCCAUGUGCGGAACCCUUGGCAGCGCUUACAUCGCU
- apparent Kd [1, 3]: 0.0231 µM
- apparent Kd [1, 4]: 0.165 µM

Sequence: AAUUUUAUGAAAGGAUAUGUGUGCUGGUCCAUCACAGAAGGUUCAAGGAGAUGGAUAUAACGACAUGAGGAUCACCCAUGUGCU
- apparent Kd [1, 7]: 0.032 µM
- apparent Kd [1, 8]: 0.0221 µM

Sequence: ACACGCUAAGGAUAUACAUGAGGAUCACCCAUGUUAAAAGUUAAAUAGGAAUGAUACCGUAGAAGGUAGGAUGA
- apparent Kd [1, 5]: 0.0132 µM
- apparent Kd [1, 6]: 0.0114 µM

Sequence: ACAUGAGGAUCACCCAUGUGGUCGGCUAUCUACCCAAUGGGCGAGGAUAUCGAGGCAAGAUAAUUCGAGAAGGCGCGUAAGAUA
- apparent Kd [1, 5]: 0.101 µM
- apparent Kd [1, 6]: 0.0474 µM

Sequence: UUUACAUGAGGAUCACCCAUGUCUUGCAAGAUGAGUUCUGGUGAGGAUAUACAUGAUAAAGAACUGUAGAAGGCACUGGGUACA
- apparent Kd [2, 7]: 0.305 µM
- apparent Kd [2, 8]: 0.362 µM

Sequence: UUUAGUAUCUAGGAUAUCUAGUACAUAGUAUCUAGAGAAGGAGAUACAUGAGGAUCACCCAUGUUCUGUGAUCU
- apparent Kd [2, 5]: 0.21 µM
- apparent Kd [2, 6]: 0.0364 µM

Sequence: UUUAGUUGCGGGCAGGAUAUGUAUUAAAAUACAUGAGGAUCACCCAUGUGCGGGUAUAACACCCGACAGAAGGGCCAAUCGCGAC
- apparent Kd [2, 7]: 0.322 µM
- apparent Kd [2, 8]: 0.0333 µM

Sequence: UUUAUAAAUUAGAAGGCGAGAUAAAUUACAAUAGACAUGAGGAUCACCCAUGUGUACCCAUGUUUUGAGGAUAUAGUCAUAUAU
- apparent Kd [2, 7]: 1.14 µM
- apparent Kd [2, 8]: 0.624 µM

Sequence: UUUAUAAAUUAGAAGGCGUGAUAAAAUACAAUAGACAUGAGGAUCACCCAUGUGUACCCAUGUUAUGAGGAUAUAGUCAUAUAU
- apparent Kd [2, 7]: 0.279 µM
- apparent Kd [2, 8]: 0.233 µM

Sequence: UUUAUACAUGAGGAUCACCCAUGUGAGGAUAUGCUUUAUUAUUAUUAUUAUUAUUAUUGCAGAAGGUACGUUAU
- apparent Kd [2, 5]: 0.0357 µM
- apparent Kd [2, 6]: 0.0361 µM

Sequence: UUUAUGGGACAGAAGGGCAUUUACAUGAGGAUCACCCAUGUUCAUCAUUGCAGGAUAUGUAUUACAUGAGGAUCACCUAUGUAC
- apparent Kd [2, 7]: 0.0749 µM
- apparent Kd [2, 8]: 0.0244 µM
